High-throughput results deposited in PubChem by several laboratories.
PKA-R2B activ = activates the human PKA-R2B holoenzyme complex; P22694+P31323; PKA-R2B holoenzyme dissociation, Cy5-IP20 fluorescence polarization; R2B truncated from residue 108, S112A mutant; 0% DMSO only, 100% 113 µM cGMP; activation, % at 11.4 µM; 340,000 compounds, 0.079% hits; AID 504700;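 active means activation above a cutoff set at the mean over all compounds plus 3 SD, cut at about 18% in these data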;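 further: higher means more holoenzyme dissociation and a rise in polarization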
dFosB act = activators of mouse delta FosB homodimer; P13346; purified delta FosB, TAMRA-CDK5 oligo fluorescence polarization; percent of positive-control signal above neutral wells; activation, % at 25 µM; 340,000 compounds, 0.99% hits;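 active means mean activation above about 17%, with every replicate also reaching it, limit read from the data, passing the limit was not always enough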
Target sequence (P13346 whole entry, looked up): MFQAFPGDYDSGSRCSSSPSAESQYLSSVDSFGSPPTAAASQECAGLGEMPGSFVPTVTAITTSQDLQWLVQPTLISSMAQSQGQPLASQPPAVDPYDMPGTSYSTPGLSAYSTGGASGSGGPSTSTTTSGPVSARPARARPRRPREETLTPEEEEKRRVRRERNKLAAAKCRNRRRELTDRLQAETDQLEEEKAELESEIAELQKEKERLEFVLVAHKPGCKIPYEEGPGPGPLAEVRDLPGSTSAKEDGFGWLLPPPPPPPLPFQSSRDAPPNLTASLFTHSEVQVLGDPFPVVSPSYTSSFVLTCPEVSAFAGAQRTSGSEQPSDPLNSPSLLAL
NTR1 agonist = NTR1 (human) agonism; NTR1-U2OS beta-arrestin-GFP spot imaging, agonist mode; 330,000 compounds, 0.17% hits; P30989; activation, % at 20 µM; AID 493036;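 active means activation at or above 40% of the spot to cytoplasm intensity ratio, with at least 20 cells analyzed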;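 further: 0% = DMSO without peptide and 100% = 100 nM NTR1 peptide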
CAL PDZ FP-1 = human CAL PDZ-peptide interaction inhibition; purified CAL PDZ, TMR-peptide fluorescence polarization, 1 h; inhibition, % at 20 µM; AID 504414; Q9HD26; 330,000 compounds, 0.02% hits;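 active means highest replicate inhibition of at least 40%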;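 further: plate controls were DMSO neutral control wells for no effect and unlabeled competitor peptide control wells for full effect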
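Read-out basis: mP drop reported as inhibition | Assay system: Tagged CAL PDZ protein CerCALP, purified | Benchmarks: Unlabelled peptide for full inhibition, DMSO wells as neutral | Schedule: 1 h incubation at room temperature before polarization reading | Buffer or medium: Sodium phosphate/NaCl buffer pH 7.4 with TCEP, IgG, Thesit | Doses: Single point, 20 µM | Measured by: Fluorescence polarization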
CAL PDZ FP-2 = CAL PDZ (human) peptide binding inhibition. Q9HD26. purified CAL PDZ, TMR-peptide fluorescence polarization, 1 h. inhibition, % at 24.9 µM. 300,000 compounds, 0.92% hits;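 active means mean inhibition of at least 30% with at least half of replicates also reaching 30%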;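 further: 0% = DMSO neutral control and 100% = excess unlabeled competitor peptide PRC23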
PKA-R1A act = activates the PKA-R1A holoenzyme complex; AID 504707; PKA-R1A dissociation, Cy5-IP20 fluorescence polarization; scaled: DMSO 0%, 113 µM cGMP 100%; activation, % at 11.4 µM; P00514+P68181; 340,000 compounds, 0.083% hits;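 active means percent activation above the mean of all tested compounds plus 3 SD, cut at about 19% in these data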;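 further: higher means more PKAc released from R1A so a rise in polarization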
Starred values were filed as active, the others as inactive; ! = not confirmed by another sample. Only some compounds are listed: those with a hit (about 2% of all), similar ones and a draw of the others.

`COc1ccc2cc(S(=O)(=O)N3CCCC3)ccc2c1` gave PKA-R2B activ -2.2, dFosB act -1.2, NTR1 agonist -1.5, CAL PDZ FP-1 -1.4, CAL PDZ FP-2 81.2* and PKA-R1A act 5.5.
`O=C(COC(=O)COc1ccc(Br)cc1)NCC1CCCO1` (centres undefined) gave PKA-R2B activ 2.9, dFosB act 7.5, NTR1 agonist 0.0, CAL PDZ FP-1 0.0, CAL PDZ FP-2 90.7* and PKA-R1A act -0.4.
For CCOC(=O)CNC(=O)CSc1nnc(Cn2cnc3ccccc32)n1C the results were PKA-R2B activ 9.9, dFosB act -2.1, NTR1 agonist -0.9, CAL PDZ FP-1 -0.7, CAL PDZ FP-2 active and PKA-R1A act -0.1.
For COc1ccc(C2NN=C(c3ccc(C)cc3)S2)cc1 (centres undefined) the results were PKA-R2B activ 9.0, dFosB act -10.4, CAL PDZ FP-1 -3.4, CAL PDZ FP-2 40.9* and PKA-R1A act 0.2.
Screening COc1ccc(COC[B-](F)(F)F)cc1 returned PKA-R2B activ 8.6 and PKA-R1A act 11.8.
Screening O=C(C=P(c1ccccc1)(c1ccccc1)c1ccccc1)c1ccccc1-c1ccccc1C(=O)C=P(c1ccccc1)(c1ccccc1)c1ccccc1 returned PKA-R2B activ -2.4, dFosB act 36.4*, CAL PDZ FP-1 0.5, CAL PDZ FP-2 -5.5 and PKA-R1A act 2.0.
Screening Cc1ccc2nc(N3CCN(Cc4nnnn4C4CCCC4)CC3)c(C#N)cc2c1 returned PKA-R2B activ -7.4, dFosB act -12.5, NTR1 agonist 1.2, CAL PDZ FP-1 -2.0, CAL PDZ FP-2 55.2* and PKA-R1A act 5.0.
Screening CCOc1c(Br)cc(Br)cc1/C=C1\SC(N)=NC1=O returned PKA-R2B activ 13.3, dFosB act 25.0*, NTR1 agonist -0.9, CAL PDZ FP-1 -0.9, CAL PDZ FP-2 -20.0 and PKA-R1A act -3.6.
`Cc1ccc(N(Cc2ccccc2)C(=O)c2cc(S(=O)(=O)N3CCOCC3)ccc2C)cc1` gave PKA-R2B activ -7.1, dFosB act -10.7, NTR1 agonist 2.4, CAL PDZ FP-1 -1.8, CAL PDZ FP-2 -4.0 and PKA-R1A act -3.2.
CN(Cc1cccc(F)c1)C(=O)C1CC(=O)N(c2ccc3c(c2)OCCO3)C1 (centres undefined) was read as PKA-R2B activ 4.2, dFosB act -9.5, NTR1 agonist -2.4, CAL PDZ FP-1 -0.4, CAL PDZ FP-2 40.2* and PKA-R1A act -2.4.
`O=C(c1ccc2oc(CCCc3ccccc3)nc2c1)N1CCCC1` gave PKA-R2B activ -2.5, dFosB act -10.4, NTR1 agonist -0.6, CAL PDZ FP-1 0.1, CAL PDZ FP-2 -3.8 and PKA-R1A act -8.9.
Cc1ccc(S(=O)(=O)c2nc(NN(C)C)sc2Cl)cc1 was read as PKA-R2B activ -8.4, dFosB act -12.1, NTR1 agonist 1.9, CAL PDZ FP-1 8.9, CAL PDZ FP-2 120.5* and PKA-R1A act 4.5.
`Cc1ccc2c(CN(C)Cc3ccc(Cl)cc3)cc(=O)oc2c1` gave PKA-R2B activ -7.8, dFosB act 0.5, NTR1 agonist 10.5, CAL PDZ FP-1 -2.7, CAL PDZ FP-2 -11.8 and PKA-R1A act 3.4.
O=C(Cn1cnc(S(=O)(=O)N2CCCC2)c1)Nc1cccc(Br)c1 was read as PKA-R2B activ 1.7, dFosB act -2.7, NTR1 agonist -0.4, CAL PDZ FP-1 -1.2, CAL PDZ FP-2 49.9* and PKA-R1A act 16.0.
COc1cc(C2NC(=O)NC(C)=C2C(=O)OC2CCCCC2)cc(Br)c1O (centres undefined) was read as PKA-R2B activ -0.7, dFosB act -11.2, NTR1 agonist 1.6, CAL PDZ FP-1 87.8*, CAL PDZ FP-2 -3.8 and PKA-R1A act -16.8.
Screening COc1ccc(S(=O)(=O)N2CCC(C(=O)NC(c3nc4ccccc4[nH]3)C(C)C)CC2)cc1 (centres undefined) returned PKA-R2B activ -9.1, dFosB act 4.3, NTR1 agonist 2.9, CAL PDZ FP-1 0.3, CAL PDZ FP-2 -6.1 and PKA-R1A act 1.8.
For Cc1nc(N)[nH]c(=O)c1CC(=O)OCCCl the results were PKA-R2B activ -2.2, dFosB act -2.5, NTR1 agonist 0.1, CAL PDZ FP-1 -0.1, CAL PDZ FP-2 56.2* and PKA-R1A act -0.7.
`Cc1ccc(S(=O)(=O)N=N/C=C2\C=CC=CN2O)cc1` gave PKA-R2B activ -0.5 and PKA-R1A act -5.7.
Screening Cc1ccc(OC(=O)N(C)C[C@H]2OCc3cn(nn3)CCCC(=O)N([C@H](C)CO)C[C@@H]2C)cc1 returned PKA-R2B activ -4.8 and PKA-R1A act 5.1.
`N=c1c2c(-c3ccccc3)c(-c3ccccc3)n(Cc3ccco3)c2ncn1Cc1ccco1` gave PKA-R2B activ 5.9, dFosB act -3.0, NTR1 agonist 42.5*, CAL PDZ FP-2 -1.3 and PKA-R1A act 4.7.
`O=C(NC1CC1)c1cccc(NC(=O)C2CCN(S(=O)(=O)c3ccccc3C(F)(F)F)CC2)c1` gave PKA-R2B activ -2.9 and PKA-R1A act 1.9.
CN(Cc1ccccc1)C(=O)c1ccc(NC(=O)Cc2ccc(NC(=O)C3CCCN(C(=O)c4ccccc4)C3)cc2)cc1 (centres undefined) was read as PKA-R2B activ 5.4, dFosB act -12.0, CAL PDZ FP-1 0.6, CAL PDZ FP-2 -3.0 and PKA-R1A act 0.0.
O=C1C2C3CCC(C3)C2C(=O)N1c1ccc2ccccc2c1 (centres undefined) was read as PKA-R2B activ -7.2, dFosB act 9.0, NTR1 agonist 0.0, CAL PDZ FP-1 -1.3, CAL PDZ FP-2 61.8* and PKA-R1A act 1.2.
CCOc1cccc2sc(N(CCCN(C)C)C(=O)c3ccc(S(=O)(=O)N4CCc5ccccc5C4)cc3)nc12 was read as PKA-R2B activ -9.6, dFosB act 6.8, NTR1 agonist 2.7, CAL PDZ FP-1 -1.0, CAL PDZ FP-2 2.4 and PKA-R1A act 1.2.
`CCCc1cc(CNC(=O)C2CCC(=O)N(CCc3cccc(F)c3)C2)on1` (centres undefined) gave PKA-R2B activ 2.7, dFosB act -1.9, NTR1 agonist -0.1, CAL PDZ FP-1 -1.2, CAL PDZ FP-2 35.4* and PKA-R1A act -1.9.
